Screens from PubChem BioAssay.
A selection: hits, their analogues and other compounds. The true share with any hit is near 4.8%.
UPR CHOP act – activators of apoptotic CHOP UPR arm, primary screen, cell-based, CHO-CHOP luciferase reporter, luminescence, uHTS. UPR activation; percent of tunicamycin response over DMSO baseline. activation, % at 10 µM. 330,000 compounds, 0.34% hits;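 active means at 10 µM dose, activation of 40% or more, normalized to positive control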
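Assay system: CHO cells with stable CHOP pathway luciferase reporter; Buffer or medium: F12 plus 10% serum; Times: 16-18 h cell attachment, then 6 h compound exposure, 37 °C; Signal: luciferase luminescence; Read-out basis: percent activation relative to tunicamycin control; Control set: tunicamycin high control, DMSO low control.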
UPR XBP1 act – activators of adaptive XBP1 UPR arm, primary screen, cell-based, CHO-XBP1 luciferase reporter, luminescence, uHTS; IRE1-XBP1 UPR activation; percent of tunicamycin response, DMSO as zero; activation, % at 20 µM; 330,000 compounds, 0.33% hits; AID 463104, 2010;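 active means versus positive control, 20 µM dose yields 30% or more activation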
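Material: CHO-XBP1 cells stably carrying IRE1-XBP1-driven luciferase reporter / Amount: 1000 cells per well / Compound: 20 µM, 1% DMSO / Times: 6 h treatment, 37 °C / Detection: luciferase luminescence / Measure: % activation of reporter signal versus tunicamycin and DMSO controls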
Beta apoptosis – inhibitors of cytokine-induced beta cell apoptosis, primary screen, luminescence; protection from apoptosis, % (no concentration beside the values); 300,000 compounds, 0.8% hits; INS-1E cytokine-induced death, ATP luminescence, 48 h; percent of positive-control rescue, neutral wells zero;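 active means Every replicate reaches about 75%, or at least half do and their mean reaches it too, limit read from the data; inconclusive means At least half of replicates reach the limit but their mean does not; inactive means Under half of replicates reach the limit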;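 further: higher means more ATP so stronger rescue from cytokine killing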
CSC inhib – cancer stem cell viability inhibitors, primary screen, luminescence; 300,000 compounds, 1.1% hits; cancer stem cell-like cells viability; inhibition, % at 7.5 µM; AID 2717, 2010; in the data active means inhibition above about 75%; inconclusive means no clear call, values can overlap the other calls; tested in HMLE shEcad cells
SKKanGAS inh – S. pyogenes SKKanGAS growth inhibitors in kanamycin, primary screen, streptokinase expression inhibitor project, SKKanGAS strain, BacTiter-Glo luminescence; 6 h; inhibition, % at 7.5 µM; 300,000 compounds, 1.3% hits;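 active means mean replicate score, as percent of positive control median, at least 50; inconclusive means mean below 50 but one replicate at or above 50; inactive means mean and every replicate below 50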;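 further: strain carries kanamycin resistance gene driven by streptokinase promoter and grows in 40 µg/ml kanamycin; loss of luminescence reflects streptokinase promoter inhibition or plain growth inhibition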
Mdm2 MdmX PPI – inhibitors of human Mdm2-MdmX association, primary screen, cell-based, luminescence, split luciferase, SaOS-2, uHTS; Protein Mdm4 (Homo sapiens) + E3 ubiquitin-protein ligase Mdm2 (Homo sapiens), …; SaOS-2 split-luciferase Mdm2/MdmX complementation; inhibition, % at 8 µM; 330,000 compounds, 3% hits;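 active means inhibition of at least 50% at 8 µM in the primary screen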
UPR XBP1 confirm – IRE1-XBP1 UPR arm activators, confirmation, cell-based, CHO-XBP1 luciferase reporter, luminescence, single concentration; shares compounds with UPR XBP1 act; activation, % at 20 µM; 1,000 compounds, 63% hits;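 active means reporter signal at least 30% of the positive control's activation in two or more of four replicate wells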
Mdm2-MdmX conf – Mdm2-MdmX complex disruptors, retested hits, confirmation, luminescence, single concentration; shares compounds with Mdm2 MdmX PPI; Mdm2-MdmX binding, luminescent assay; AID 489028, 2010; 10,000 compounds, 55% hits; inhibition, % at 8 µM; in the data active means inhibition above about 40%
FLuc counter – full-length luciferase signal inhibition, confirmation, counter-screen for Mdm2/MdmX interaction inhibitor project, cell-based, single concentration, SaOS-2; shares compounds with Mdm2 MdmX PPI; SaOS-2 full-length luciferase counterscreen, luminescence; inhibition, % at 8 µM; 6,200 compounds, 77% hits; AID 504607, 2011;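 active means mean inhibition at 8 µM reaching about 37%, which flags the compound as non-specific, limit read from the data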;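 further: p53-null SaOS-2 cells with luciferase driven by a doxycycline-inducible promoter; compound on cells about two nights before reading with doxycycline added after day one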
Each line names hits and unclear results; the compound was inactive in the other large screens (follow-up assays come after a bar, where shown).

CCOC(=O)c1cc(-c2ccccc2)sc1NC(=O)c1ccc(OC)cc1	UPR XBP1 act 150.8, Mdm2 MdmX PPI 75.0 | UPR XBP1 confirm 118.0 | Mdm2-MdmX conf inactive
CCC[C@@H](CN[C@@H](CNC)[C@H](C)CC)NCC1CCC(C(C)(C)C)CC1 (stereo partly drawn)	UPR XBP1 act 51.1, Mdm2 MdmX PPI 99.3 | UPR XBP1 confirm 30.0 | Mdm2-MdmX conf 99.8 | FLuc counter inactive
O=C(c1ccccc1Cl)N1N=C(c2cccs2)CC1c1cccc(O)c1 (stereo not drawn)	none
COc1ccc(NC(=O)CSc2nc3ccc(Nc4nc(N5CCOCC5)nc(N5CCOCC5)n4)cc3s2)cc1	UPR XBP1 act 57.7, Mdm2 MdmX PPI 85.1 (no result: Beta apoptosis) | UPR XBP1 confirm 31.0 | Mdm2-MdmX conf 49.4 | FLuc counter 36.7
Cc1ccccc1OCc1n(CC(=O)OC2CC(C)CCC2C(C)C)c2ccccc2[n+]1C (stereo not drawn)	UPR XBP1 act 45, Beta apoptosis 114, Mdm2 MdmX PPI 65 | UPR XBP1 confirm inactive | Mdm2-MdmX conf 99 | FLuc counter 60
CC(OC(=O)c1cccc(-n2cnnn2)c1)C(=O)Nc1ccc(F)cc1 (stereo not drawn)	none
CC(C)=CCCC1(C)C=Cc2c(c(C)cc3c2[nH]c2cc(O)ccc23)O1 (stereo not drawn)	UPR XBP1 act 62.8, CSC inhib 92.7, SKKanGAS inh 107.5, Mdm2 MdmX PPI 68.8 (no result: Beta apoptosis) | UPR XBP1 confirm 66.6 | Mdm2-MdmX conf inactive
COc1ccc(Cn2c(SCc3cc(C)ccc3C)nc3cc(OC)c(OC)cc3c2=N)cc1	UPR XBP1 act 99.9, Beta apoptosis 104.6, CSC inhib 141.7, SKKanGAS inh 109.2, Mdm2 MdmX PPI 84.2 | UPR XBP1 confirm 66.8 | Mdm2-MdmX conf 100.2 | FLuc counter 51.1
[O-][n+]1onc2c1CCC(=N/O)/C2=N\Nc1ccccc1	none
CCN(CC)c1ccc(-c2nn3c(-c4ccccc4OC)nnc3s2)cc1	UPR XBP1 act 30, CSC inhib 93, SKKanGAS inh 56, Mdm2 MdmX PPI 76 | UPR XBP1 confirm 32 | Mdm2-MdmX conf 65 | FLuc counter 73
Cc1cc(C(=O)CN2C(=O)C3CC=CCC3C2=O)c(C)n1-c1ccccc1 (stereo not drawn)	none
CN1CCN(c2ccccc2NC(=O)c2cccc([N+](=O)[O-])c2)CC1	none (no result: CSC inhib)
Cc1ccc(-c2nnn(CC(=O)N(CC(=O)NC3CCCCC3)c3ccccc3F)n2)o1	none (no result: Beta apoptosis, CSC inhib)
COc1cc2cc(CCOC(=O)c3ccco3)oc(=O)c2cc1OC	none (no result: SKKanGAS inh)
Cc1ccnc(NC(=O)CCC(=O)c2cccs2)c1	none
c1ccc(CNc2nc(NCc3ccccc3)c3ccccc3n2)cc1	UPR XBP1 act 59, Beta apoptosis 114, CSC inhib 135, Mdm2 MdmX PPI 100 | UPR XBP1 confirm inactive | Mdm2-MdmX conf 75 | FLuc counter 51
COCCCn1c(=O)c2ccccc2n(Cc2cccc(C)c2)c1=O	none (no result: Beta apoptosis)
COc1ccc(-c2csc(NC(=S)NC(=O)/C=C/c3ccccc3)n2)cc1Br	UPR XBP1 act 160.3, Mdm2 MdmX PPI 55.2 | UPR XBP1 confirm 250.2 | Mdm2-MdmX conf inactive
O=S1(=O)CCO[C@H]2Cc3ccccc3[C@H]2N1Cc1ccc(F)cc1	none
COc1ccc2nc(NC(=O)C3CC(=O)N(c4ccc5c(c4)OCCO5)C3)sc2c1 (stereo not drawn)	none (no result: Beta apoptosis, CSC inhib, SKKanGAS inh)
Fc1ccc(Nc2nc(NCc3ccco3)c3ccccc3n2)cc1	UPR XBP1 act 31, CSC inhib 86, Mdm2 MdmX PPI 77 | UPR XBP1 confirm 33 | Mdm2-MdmX conf inactive
O=c1cc(CN2CCN(c3ccccc3)CC2)c2cc(O)c(-c3ccccc3)cc2o1	UPR XBP1 act 59.6, Mdm2 MdmX PPI 72.6 | UPR XBP1 confirm 113.4 | Mdm2-MdmX conf inactive
C=CC[C@@H](CC(=O)N[C@@H](CO)Cc1ccccc1)C(=O)NC[C@@H](OC(=O)[C@@H](CC=C)Cc1ccc(F)cc1)c1ccccc1	UPR XBP1 act 32, Mdm2 MdmX PPI 52 (no result: SKKanGAS inh) | UPR XBP1 confirm inactive | Mdm2-MdmX conf inactive
Cc1ccc(S(=O)(=O)c2cc3ccccc3oc2=O)cc1	none
Cc1cc(N2CCN(C)CC2)ccc1NC(=O)c1cccc(S(=O)(=O)N2CCc3ccccc3C2)c1	UPR XBP1 act 34, Mdm2 MdmX PPI 96 | UPR XBP1 confirm inactive | Mdm2-MdmX conf inactive | FLuc counter 73
Cc1cccc2c1Sc1ccc(Cl)cc1CC2N1CCNCC1 (stereo not drawn)	UPR XBP1 act 31.2, CSC inhib 101.6, Mdm2 MdmX PPI 100.2 (no result: Beta apoptosis) | UPR XBP1 confirm 36.6 | Mdm2-MdmX conf inactive | FLuc counter 46.4
COc1cccc(/C=N/Nc2ccc([N+](=O)[O-])cn2)c1O	UPR XBP1 act 65, Beta apoptosis 119, CSC inhib 123, SKKanGAS inh 104, Mdm2 MdmX PPI 93 | UPR XBP1 confirm 64 | Mdm2-MdmX conf 91 | FLuc counter 53
CCc1ccc(-c2nc(CN3CCC(C(=O)NCCN(CC)c4ccccc4)CC3)c(C)o2)cc1	UPR XBP1 act 56.6, Mdm2 MdmX PPI 77.5 | UPR XBP1 confirm 35.2 | Mdm2-MdmX conf 79.8 | FLuc counter 59.3
CCOc1cc(CNCCCN2CCOCC2)cc(Cl)c1OCC(=O)NC(C)(C)C	none
CN(CCOc1ccccc1)C(=O)C1CCC(=O)N(CCCN2CCCC2=O)C1 (stereo not drawn)	none
COc1cc([C@@H]2c3cc4c(cc3[C@@H](O)[C@H]3COC(=O)[C@H]23)OCO4)cc(OC)c1O[Si](C)(C)C(C)(C)C	UPR XBP1 act 58.1, CSC inhib 127.2, Mdm2 MdmX PPI 71.4 | UPR XBP1 confirm 48.3 | Mdm2-MdmX conf inactive | FLuc counter 80.8
